ChEMBL document CHEMBL2390836, “Synthesis and antitumor activities of naturally occurring oleanolic acid triterpenoid saponins and their derivatives” (Eur J Med Chem, 2013)

Experiments:
Assay type in all cases: functional, cell-based
[1] = test system: A549; experiment: Cytotoxicity against human A549 cells after 72 hrs by sulforhodamine B assay; conditions: A549, 72 h
In short: (§1)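 Cells seeded in 96-well plates and exposed in triplicate to a concentration gradient at 37 °C for 72 h. Total protein staining with sulforhodamine B was the read-out. IC50 was calculated by the Logit method from at least three independent experiments.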

[2] = test system: HL-60; experiment: Cytotoxicity against human HL60 cells after 72 hrs by MTT assay; conditions: HL-60, 72 h
In short: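 HL-60 human promyelocytic leukemia cells were plated in 96 wells and treated in triplicate with graded concentrations at 37 °C for 72 h. Viability was read by MTT reduction. IC50 was obtained by the Logit method from at least three independent experiments.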

[3] = test system: A-375; experiment: Cytotoxicity against human A375 cells after 72 hrs by sulforhodamine B assay; conditions: A-375, 72 h; in short: as §1

| SMILES | IC50 [1] [µM] | IC50 [2] [µM] | IC50 [3] [µM] |
| --- | --- | --- | --- |
| C[C@@H]1O[C@@H](O[C@H]2[C@H](O[C@H]3CC[C@]4(C)[C@H]5CC=C6[C@@H]7CC(C)(C)CC[C@]7(C(=O)O[C@@H]7O[C@H](CO[C@@H]8O[C@H](CO)[C@@H](O)[C@H](O)[C@H]8O)[C@@H](O)[C@H](O)[C@H]7O)CC[C@@]6(C)[C@]5(C)CC[C@H]4C3(C)C)OC[C@@H](O)[C@@H]2O)[C@H](O)[C@H](O[C@@H]2OC[C@@H](O)[C@H](O)[C@H]2O)[C@H]1O | > 20 | > 20 | > 20 |
| C[C@@H]1O[C@@H](O[C@H]2[C@H](O[C@H]3CC[C@]4(C)[C@H]5CC=C6[C@@H]7CC(C)(C)CC[C@]7(C(=O)O[C@@H]7O[C@H](CO[C@@H]8O[C@H](CO)[C@@H](O)[C@H](O)[C@H]8O)[C@@H](O)[C@H](O)[C@H]7O)CC[C@@]6(C)[C@]5(C)CC[C@H]4C3(C)C)OC[C@@H](O)[C@@H]2O)[C@H](O)[C@H](O[C@@H]2O[C@H](CO)[C@@H](O)[C@H](O)[C@H]2O)[C@H]1O | > 20 | > 20 | > 20 |
| CC1(C)CC[C@]2(C(=O)O)CC[C@]3(C)C(=CC[C@@H]4[C@@]5(C)CC[C@H](O[C@@H]6O[C@H](CO)[C@@H](O)[C@H](O)[C@H]6O[C@@H]6O[C@H](CO)[C@@H](O)[C@H](O)[C@H]6O)C(C)(C)[C@@H]5CC[C@]43C)[C@@H]2C1 [ACUTOSIDE A] | 15.3 | 12.5 | 10.3 |
| COc1cccc2c1C(=O)c1c(O)c3c(c(O)c1C2=O)C[C@@](O)(C(=O)CO)C[C@@H]3O[C@H]1C[C@H](N)[C@H](O)[C@H](C)O1 [DOXORUBICIN] | 0.56 | 0.9 | 0.75 |
| CC[C@@]1(O)C(=O)OCc2c1cc1n(c2=O)Cc2cc3cc(O)ccc3nc2-1 [HYDROXYCAMPTOTHECIN] | 0.56 | 0.25 | 0.15 |
